# Screening results deposited in PubChem by several laboratories.
# Hits are enriched below; roughly 2.2% of the tested compounds scored in any of these assays.
# Rin1-Abl PPI inh = inhibitors of Rin1-Abl protein binding, primary screen, biochemical, TR-FRET; inhibition, % at 7.35 µM; 0.4% of 360,000 active; AID 588664, 2011; Tyrosine-protein kinase ABL1 (Homo sapiens) + Ras and Rab interactor 1 (Homo sapiens), …; in the data active = inhibition above about 5%, passing the limit was not always enough
# UBC13 inh = UBC13 polyubiquitin chain formation inhibitors, primary screen, biochemical, TR-FRET, uHTS | inhibition, % at 20 µM | AID 485273, 2010 | Ubiquitin-conjugating enzyme E2 N (Homo sapiens), P61088 | 0.47% of 330,000 active; in the data active = inhibition above about 45%, passing the limit was not always enough
# Target sequence (P61088 whole entry, looked up): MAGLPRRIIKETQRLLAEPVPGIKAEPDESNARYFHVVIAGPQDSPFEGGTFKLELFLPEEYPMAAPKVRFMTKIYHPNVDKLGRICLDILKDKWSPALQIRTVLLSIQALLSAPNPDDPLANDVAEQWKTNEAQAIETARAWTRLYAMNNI
# GSTO1 inh = inhibitors of recombinant GSTO1, primary screen, counter-screen for RBBP9 inhibitor project, biochemical, fluorescence polarization; Glutathione S-transferase omega-1 (Homo sapiens), P78417; activity-based probe fluorescence polarization; inhibition, % at 5.96 µM; 1.1% of 300,000 active;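 active = inhibition above the campaign mean inhibition plus 3 SD, cut at about 35% in these data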;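 note: 0% = GSTO1-1 with DMSO and 100% = wells lacking GSTO1-1 enzyme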
# Target sequence (P78417 whole entry, looked up): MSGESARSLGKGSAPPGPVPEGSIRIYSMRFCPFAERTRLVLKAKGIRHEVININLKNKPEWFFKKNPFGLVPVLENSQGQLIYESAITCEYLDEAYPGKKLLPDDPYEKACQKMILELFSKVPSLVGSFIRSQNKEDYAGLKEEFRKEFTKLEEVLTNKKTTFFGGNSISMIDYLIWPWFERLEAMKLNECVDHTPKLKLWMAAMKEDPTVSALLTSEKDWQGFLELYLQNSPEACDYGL
# SUMO HTRF inh = inhibitors of in vitro SUMOylation cascade, primary screen, biochemical, HTRF, uHTS. HTRF SUMOylation assay, SAE1/SAE2 + UBC9. 0.36% of 290,000 active. inhibition, % at 35 µM; in the data active = inhibition above about 50%, passing the limit was not always enough
# Target sequence (P63279 whole entry, looked up): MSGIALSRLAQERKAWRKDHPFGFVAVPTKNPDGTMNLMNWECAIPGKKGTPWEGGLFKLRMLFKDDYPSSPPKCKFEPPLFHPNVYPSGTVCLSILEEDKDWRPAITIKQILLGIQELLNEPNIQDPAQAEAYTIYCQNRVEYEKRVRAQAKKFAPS
# PAD4 inh = human PAD4 inhibitors, primary screen, biochemical, fluorescence polarization, 1536-well format; AID 485272, 2010; recombinant PAD4, RCA probe fluorescence polarization; Protein-arginine deiminase type-4 (Homo sapiens), Q9UM07; inhibition, % at 6.36 µM; 0.41% of 330,000 active;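 active = percent inhibition above a cutoff equal to the mean of all tested compounds plus 3 SD, cut at about 15% in these data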;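 note: 0% = PAD4 with RCA probe and DMSO and 100% = probe without PAD4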
# Apaf-1 inh = inhibitors of human Apaf-1 apoptosome, primary screen, biochemical, DEVD-Rh110 fluorescence, uHTS. reconstituted apoptosome caspase-3 activity. inhibition, % at 20 µM. 0.71% of 330,000 active. AID 489030, 2010; active = inhibition of at least 40% at 20 µM;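 note: plate controls were DMSO wells for no effect and DEVD-CHO caspase inhibitor wells for full effect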
#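 System – cell-free apoptosome with Apaf-1, procaspase-3 and caspase-9 · Buffer or medium – pH 7.5 Hepes buffer with CHAPS, BSA, DTT · Also added – cytochrome c with DEVD-Rh110 · Times – 30 min compound preincubation, 50 min activation, room temperature · Technique – Rh110 fluorescence intensity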
# Apaf-1 inh conf = Apaf-1 inhibitors, single-dose retest, confirmation, biochemical, fluorescence, DEVD-Rh110, 20 µM; inhibition, % at 20 µM; 25% of 1,800 active; reconstituted apoptosome, caspase-3 DEVD-Rh110 fluorescence; shares compounds with Apaf-1 inh;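 active = mean inhibition of at least 40% at 20 µM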;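 note: plate controls were DMSO wells for no effect and DEVD-CHO caspase inhibitor control wells for full effect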
# Rh110 quench = Rh110 fluorescence interference by putative Apaf-1 inhibitors, confirmation, artefact control for Apaf-1 inhibitor project, biochemical, 20 µM; activation (fluorescence interference), % at 20 µM; 1,800 tested, under 10 active; quenched caspase reaction; shares compounds with Apaf-1 inh;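 active = signal rise of 40% or more at 20 µM, treated as a fluorescence artifact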
# Apaf1 inh interf = fluorescence interference of Apaf-1 inhibitor hits, dose response, artefact control for Apaf-1 inhibitor project; shares compounds with Apaf-1 inh; fluorescence interference counterscreen, Apaf-1 assay format; IC50, µM; 460 tested, under 10 active; AID 588538, 2011; call rule not given here
# Numbers without * were called inactive; ? = inconclusive; . = no result shown.
SMILES,Rin1-Abl PPI inh,UBC13 inh,GSTO1 inh,SUMO HTRF inh,PAD4 inh,Apaf-1 inh,Apaf-1 inh conf,Rh110 quench,others
CC(C)[C@H]1CN=C2N(CCNC(=O)CCC3CCCCC3)[C@H](Cc3ccc(O)cc3)CN21,2,31,2,5,1,5,.,.,
CN1CCN(c2ccc(NC(=O)c3cc(S(N)(=O)=O)ccc3N3CCOCC3)cc2)CC1,-1,8,.,.,-3,40*,5,8,
COCCNC(=O)CN(c1cccc(OC)c1)S(=O)(=O)c1ccc(C)cc1,3,7,-2,0,-3,57*,16,0,
COc1ccc(S(=O)(=O)N2CCCCC2)cc1NC(=O)Cc1ccc(Br)cc1,4,.,.,.,.,.,.,.,
COC(=O)c1cccc(C23CC4(C2)[C@H](CN(CC2CCCCC2)[C@@H]4c2ccccc2)C3c2ccccc2)c1 (some centres not stated),3,-3,11,17,2,40*,18,6,
O=C(NC1CC1)C1=C[C@H](c2ccc(C(F)(F)F)cc2)C[C@H](OCCCCO)O1,4,-2,-5,.,-3,50*,4,9,
CN(C(=S)Nc1ccc(SC(F)F)cc1)c1ccc(O)cc1,2,10,66*,?,11,70*,5,2,
CCOc1ccc(C(C(=O)NCC2CCCO2)N(C(=O)c2snc(C(N)=O)c2N)c2ccc(F)cc2)cc1 (configuration not stated),2,17,-2,6,-3,20,.,.,
CCN(CC(=O)Nc1c(F)cccc1F)C(=O)CCc1ccc(OC)cc1,0,3,4,2,3,-7,.,.,
O=C(NCc1ccco1)Nc1ccc2nsnc2c1,-2,9,5,26,-22,59*,4,4,
COc1cccc(-c2sc3ccc(OC)cc3c2-c2ccc(OCCN3CCCC3)cc2)c1,-2,.,.,.,-5,70*,20,6,
O=C(O)c1ccccc1NSc1ccccc1[N+](=O)[O-],0,-4,2,17,4,-4,.,.,
COc1ccc(/C=N/Nc2cc(C)nc(-n3nc(C)cc3C)n2)cc1,1,-8,-2,-18,-1,22,.,.,
CCc1nc2ccc(C(=O)N(CC)CCN(C)C)cn2c1N(C=O)CCC(C)C,4,.,.,.,.,.,.,.,
O=C(CSc1nnc(NC(=O)C2CC(=O)N(c3ccc(F)cc3)C2)s1)NCC1CCCO1 (configuration not stated),0,-2,5,8,-9,21,.,.,
COc1ccccc1CCC(=O)Nc1ccc2c(c1)c(=O)n(C)n2Cc1cccc(C(F)(F)F)c1,0,.,.,.,.,.,.,.,
CC(=O)NC1N=C(C)N(c2ccccc2)C1=O (configuration not stated),-2,-38,18,12,-18,70*,9,-3,
O=C1CCC(c2ccccc2)N1c1ccccc1 (configuration not stated),5,.,.,.,.,.,.,.,
CN(C)c1cccc2c1c(NC(=O)c1ccc(F)cc1)nn2C,-2,-7,7,22,-1,92*,16,1,
Cc1ccn2c(NC3CCCCC3)c(-c3cccc(SC4CCCCC4)c3)nc2c1,-1,25,.,.,-1,40*,16,-8,
COc1ccc(N2CCN(C(=O)COc3ccc4c(C)cc(=O)oc4c3C)CC2)cc1,2,2,3,15,0,3,.,.,
CCOC(=O)Nc1ccc(NCc2ccc(F)cc2)nc1N,2,-29,12,.,0,96*,53*,4,Apaf1 inh interf=>100
CCOc1ccccc1CN1CCNC(=O)C1CC(=O)NCCN1CCOC1=O (configuration not stated),-4,7,1,2,1,2,.,.,
CCN(CC(=O)Nc1ccccc1C(F)(F)F)C(=O)c1ccccc1SCC(=O)N1CCCC1,1,16,1,.,-2,43*,29,-6,
COc1ccc(CCN(C)C(=O)C2CC(=O)N(Cc3ccc(C)cc3)C2)cc1OC (configuration not stated),2,18,.,.,-2,56*,33,5,
SMILES,Rin1-Abl PPI inh,UBC13 inh,GSTO1 inh,SUMO HTRF inh,PAD4 inh,Apaf-1 inh,Apaf-1 inh conf,Rh110 quench,others
Cc1ccc(S(=O)(=O)c2c(N)n(NC(=O)c3ccccc3C)c3nc4ccccc4nc23)cc1,-2,-5,-15,14,1,4,.,.,
CC(=O)Nc1ccc(NC(=O)C2(C)Cc3c(-c4cccc(C(N)=O)c4)ccnc3O2)cc1 (configuration not stated),1,.,.,.,.,.,.,.,
COCCn1c(SCC(=O)Nc2ccc(NC(C)=O)cc2)nc2ccccc2c1=O,1,2,2,-4,-2,0,.,.,
O=C(Cn1c(=O)n(-c2ccccc2)c(=O)c2sccc21)N1CCCC1,0,7,-2,9,5,-17,.,.,
O=c1cc(N2CCCCC2)c(-c2ccccc2)nn1Cc1ccccc1,-3,-6,4,14,1,10,.,.,
CCOC(=O)c1ccccc1NC(=O)c1ccccc1SC,-2,-3,7,14,-7,1,.,.,
Cc1ccc(Cl)cc1N1CCN(C(=O)c2ccccc2SCC(=O)N2CCCC2)CC1,1,4,.,.,1,14,.,.,
CC(C)[C@H](NC(=O)N1CCC(Cc2ccccc2)CC1)C(=O)O,1,2,6,2,1,42*,13,3,
Cc1cc(C(=O)N/N=C2\CC(=O)c3ccccc32)c(C)n1-c1ccc(F)cc1,-1,-14,55*,36,-5,69*,22,-2,
CCOc1cc(CNc2ccc3cn[nH]c3c2)ccc1OC,-6,-22,18,27,-8,85*,49*,-2,Apaf1 inh interf=>100
COC(=O)C1=C(C)N(Cc2ccccc2)C(=NCc2ccccc2)N[C@H]1c1ccccc1,-3,32,.,.,-3,47*,13,18,
COc1ccc(Cn2nc(-c3ccccc3)c(N3CCCCC3)cc2=O)cc1,1,-4,6,-9,4,46*,17,10,
COc1ccc(NC2=C(NCCO)C(=O)c3ccccc3C2=O)cc1,-6,-41,44*,32,-14,70*,45*,6,Apaf1 inh interf=>100
